Series [1] concerns the target T1, Adrenergic receptor alpha-1 (Homo sapiens, UniProt P35348+P25100+P35368).
T1 sequence (P35348 whole entry): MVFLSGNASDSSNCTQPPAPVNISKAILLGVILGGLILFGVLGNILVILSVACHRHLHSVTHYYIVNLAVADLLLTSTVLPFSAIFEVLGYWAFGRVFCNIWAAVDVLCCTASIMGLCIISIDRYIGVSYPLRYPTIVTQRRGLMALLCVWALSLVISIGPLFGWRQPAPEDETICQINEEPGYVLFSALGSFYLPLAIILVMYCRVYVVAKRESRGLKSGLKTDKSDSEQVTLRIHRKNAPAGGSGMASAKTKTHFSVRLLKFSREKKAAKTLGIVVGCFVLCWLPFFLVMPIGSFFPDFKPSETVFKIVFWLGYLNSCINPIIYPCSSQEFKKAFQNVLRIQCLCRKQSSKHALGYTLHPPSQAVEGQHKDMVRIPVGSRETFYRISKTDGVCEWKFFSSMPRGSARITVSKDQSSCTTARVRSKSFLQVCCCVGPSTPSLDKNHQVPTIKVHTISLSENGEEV
T1 sequence (P25100 whole entry): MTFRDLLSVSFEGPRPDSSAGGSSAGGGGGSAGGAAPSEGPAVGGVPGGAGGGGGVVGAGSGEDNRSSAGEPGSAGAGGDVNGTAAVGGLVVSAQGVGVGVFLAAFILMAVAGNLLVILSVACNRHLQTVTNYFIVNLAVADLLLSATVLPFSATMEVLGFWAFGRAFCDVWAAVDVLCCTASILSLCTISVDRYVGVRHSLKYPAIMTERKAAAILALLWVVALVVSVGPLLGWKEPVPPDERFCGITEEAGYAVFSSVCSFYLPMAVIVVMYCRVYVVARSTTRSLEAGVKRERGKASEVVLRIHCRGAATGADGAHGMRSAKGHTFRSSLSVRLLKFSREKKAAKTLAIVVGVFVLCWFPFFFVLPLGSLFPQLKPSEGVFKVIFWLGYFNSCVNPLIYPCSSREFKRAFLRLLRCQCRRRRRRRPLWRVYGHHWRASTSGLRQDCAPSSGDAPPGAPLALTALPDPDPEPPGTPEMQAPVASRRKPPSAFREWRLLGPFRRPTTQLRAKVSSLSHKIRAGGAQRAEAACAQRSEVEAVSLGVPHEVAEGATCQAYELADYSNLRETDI
T1 sequence (P35368 whole entry): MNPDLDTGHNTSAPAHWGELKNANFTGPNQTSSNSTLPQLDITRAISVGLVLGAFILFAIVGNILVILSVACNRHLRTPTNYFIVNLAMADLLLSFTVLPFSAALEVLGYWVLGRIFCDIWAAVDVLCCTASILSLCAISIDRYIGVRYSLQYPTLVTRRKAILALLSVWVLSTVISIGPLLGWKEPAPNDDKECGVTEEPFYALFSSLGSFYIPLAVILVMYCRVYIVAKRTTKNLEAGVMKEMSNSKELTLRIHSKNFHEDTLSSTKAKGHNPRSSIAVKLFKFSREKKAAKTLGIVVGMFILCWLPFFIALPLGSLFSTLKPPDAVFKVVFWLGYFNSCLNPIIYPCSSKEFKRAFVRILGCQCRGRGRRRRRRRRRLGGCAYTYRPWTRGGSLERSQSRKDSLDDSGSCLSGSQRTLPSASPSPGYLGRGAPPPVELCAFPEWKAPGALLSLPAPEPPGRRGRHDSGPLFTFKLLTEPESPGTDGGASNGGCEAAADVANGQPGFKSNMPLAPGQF
In words: Binding affinity against Alpha1 adrenergic receptor. Format: protein assay.

The target of series [2] is 5-hydroxytryptamine receptor 6 (Homo sapiens, UniProt P50406). In words: Binding affinity against 5-Hydroxy tryptamine 6 receptor.
Series [3] has as its target 5-hydroxytryptamine receptor 7 (Homo sapiens, UniProt P34969). In words: Binding affinity against 5-Hydroxy tryptamine 7 receptor. In short, it runs like this: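 Membranes from CHO cells expressing human 5-HT7, homogenized, pelleted at 18,000g, stored at -80 °C. Each well held 30 µg protein in 50 mM HEPES. Incubation was 60 min at 25 °C with 0.1-1000 nM compound and 1 nM [3H]-5-carboxamidotryptamine; nonspecific binding was defined with 10 µM serotonin. Stopped with ice-cold HEPES, GF/B filtration, scintillation counting. Ki by nonlinear regression; triplicate or more.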

The target of series [4] is T2, 5-hydroxytryptamine receptor 2C (Homo sapiens, UniProt P28335).
T2 sequence (P28335 whole entry): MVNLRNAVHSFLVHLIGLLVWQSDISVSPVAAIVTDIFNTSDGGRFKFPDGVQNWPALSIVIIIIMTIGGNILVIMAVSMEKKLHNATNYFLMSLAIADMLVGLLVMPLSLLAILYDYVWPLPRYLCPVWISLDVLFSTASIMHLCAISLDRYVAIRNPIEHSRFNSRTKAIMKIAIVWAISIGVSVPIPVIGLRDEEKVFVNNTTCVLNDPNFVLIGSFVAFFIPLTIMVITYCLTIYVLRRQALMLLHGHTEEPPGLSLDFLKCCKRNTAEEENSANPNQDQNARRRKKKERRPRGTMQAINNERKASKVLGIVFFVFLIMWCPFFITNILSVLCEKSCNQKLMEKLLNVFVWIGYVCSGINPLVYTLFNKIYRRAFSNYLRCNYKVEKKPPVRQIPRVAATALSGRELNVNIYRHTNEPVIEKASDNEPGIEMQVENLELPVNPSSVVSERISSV
In words: Binding affinity against 5-Hydroxy tryptamine 2C receptor.

The nature of series [5]: Oral bioavailability in rat. Particulars: in vivo. Format: ADME, organism-based.

Where only a bound is given, the exact number is not on record here.

5-hydroxytryptamine receptor 6, sequence (P50406 whole entry): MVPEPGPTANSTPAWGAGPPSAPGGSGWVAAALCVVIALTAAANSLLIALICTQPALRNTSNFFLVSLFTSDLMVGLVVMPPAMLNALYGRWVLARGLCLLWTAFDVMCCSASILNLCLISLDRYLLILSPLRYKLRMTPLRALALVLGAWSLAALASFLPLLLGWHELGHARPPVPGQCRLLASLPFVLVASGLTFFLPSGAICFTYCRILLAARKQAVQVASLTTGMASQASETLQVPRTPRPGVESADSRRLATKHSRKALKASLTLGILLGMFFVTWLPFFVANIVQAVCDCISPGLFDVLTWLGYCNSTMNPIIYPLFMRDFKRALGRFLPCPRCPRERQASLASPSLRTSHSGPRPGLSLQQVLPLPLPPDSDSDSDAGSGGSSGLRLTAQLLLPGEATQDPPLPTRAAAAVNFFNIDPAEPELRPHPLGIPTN
5-hydroxytryptamine receptor 7, sequence (P34969 whole entry): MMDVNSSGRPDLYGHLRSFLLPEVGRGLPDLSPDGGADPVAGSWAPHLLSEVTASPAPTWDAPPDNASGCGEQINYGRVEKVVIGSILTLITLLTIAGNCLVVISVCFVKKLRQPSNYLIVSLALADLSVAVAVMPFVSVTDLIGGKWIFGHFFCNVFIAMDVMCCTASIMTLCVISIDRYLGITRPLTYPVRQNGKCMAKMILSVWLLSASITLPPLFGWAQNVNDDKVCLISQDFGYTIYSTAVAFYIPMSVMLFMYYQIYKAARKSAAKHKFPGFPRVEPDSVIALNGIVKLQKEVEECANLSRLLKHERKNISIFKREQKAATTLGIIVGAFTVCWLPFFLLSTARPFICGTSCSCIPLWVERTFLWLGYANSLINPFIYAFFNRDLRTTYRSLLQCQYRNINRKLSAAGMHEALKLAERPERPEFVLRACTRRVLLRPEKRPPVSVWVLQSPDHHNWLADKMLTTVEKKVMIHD

What is called Ki is a dissociation constant, usually derived from enzyme kinetics or from competition with a known ligand. Low readings indicate tighter binding, high ones weaker binding. `CC(Nc1nc(N)nc(NCCc2cccs2)n1)c1ccc(F)cc1` (racemic): the Ki in series [1] is over 1000 nM; in series [2] it was 380 nM; in series [3], 2 nM; in series [4], 10 nM.

As for `C[C@H](Nc1ncnc(NCCOc2ccccc2)n1)c1ccccc1`, the affinity in series [3] corresponds to a Ki of 3 nM.

Turning to `CC(Nc1nc(N)nc(NCCOc2ccccc2)n1)c1ccccc1` (racemic), the Ki in series [3] was 8 nM. Compared with the last compound, the Ki is about 2.7-fold higher.

By bioavailability is commonly meant the share of a dose that reaches the circulation, judged against a reference dose that is usually intravenous. `C[C@H](Nc1nc(N)nc(NCCc2ccccn2)n1)c1ccc(F)cc1`: the inhibitory constant (Ki) in series [1] was over 1000 nM; in series [2], over 1000 nM; in series [3], 9 nM; in series [4], 160 nM. The compound also showed a bioavailability in series [5] of 15%.

Compound `CC(Nc1nc(N)nc(NCCc2ccccc2)n1)c1ccc(F)cc1` (stereo not drawn) gave a Ki in series [3] of 8 nM. In other words, the single-digit nanomolar range.

In series [3], `CC(Nc1nc(N)nc(NCCCc2ccccc2)n1)c1ccccc1` (racemic) registered a Ki of 60 nM.

In the case of `C[C@H](Nc1nc(F)nc(NCCOc2ccccc2)n1)c1ccccc1`, the Ki in series [3] came out at 10 nM.

Consider `C[C@H](Nc1nc(N)nc(NCCOc2ccc(F)cc2)n1)c1ccc(F)cc1`, for which the Ki in series [1] is 100 nM; in series [2], over 1000 nM; in series [4] it was over 1000 nM. This compound also registered a bioavailability in series [5] of 57%.

In series [3], `CC(Nc1nc(N)nc(NCCc2ccncc2)n1)c1ccc(F)cc1` (racemic) showed an inhibition constant (Ki) of over 1000 nM.

For the compound `C[C@H](Nc1nc(NCCOc2ccccc2)nc(N(C)C)n1)c1ccccc1`, in series [3], the Ki came out at 23 nM.

On to `C[C@H](Nc1nc(N)nc(NCCOc2ccccc2)n1)c1ccccc1`, for which the Ki in series [1] is 300 nM; in series [2], over 1000 nM; in series [3] it was 3 nM; in series [4], over 1000 nM. For the same compound, in series [5], the bioavailability amounted to 12%.

As for `Cc1nc(NCCOc2ccccc2)nc(N[C@@H](C)c2ccccc2)n1`, affinity in series [3] was put at a Ki of 54 nM.

With `C[C@@H](Nc1nc(N)nc(NCCOc2ccccc2)n1)c1ccccc1`, in series [3], the Ki was over 1000 nM.

`C[C@H](Nc1nc(N)nc(NCCc2ccc(F)cc2)n1)c1ccc(F)cc1`: the inhibition constant (Ki) in series [1] worked out at 200 nM; in series [2] it was 172 nM; in series [3], 2 nM; in series [4], 20 nM. In series [5], this compound yielded a bioavailability of 44%.

In series [3], `CC(Nc1nc(N)nc(NCCc2cccnc2)n1)c1ccc(F)cc1` (racemic) came in with a Ki of over 41000 nM.
